This is an account of results in ChEMBL document CHEMBL1138563, “Synthesis and in vitro antimicrobial activity of some novel substituted benzimidazole derivatives having potent activity against MRSA” (2009).

Holding throughout (format): functional
Test [1] deals with Staphylococcus aureus. The experiment in a line: Antimicrobial activity against methicillin-resistant Staphylococcus aureus ATCC […] by tube dilution method. In outline: (§1)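 Tube dilution MIC assay. Compounds and standard drugs were dissolved in 50% DMSO–water as stock. The stock was diluted 4-fold with culture medium plus bacterial suspension to give the starting test concentration. That initial tube contained 12.5% DMSO, so no data were taken from it. The MIC was then read across the dilution series.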

Test [2] concerns Staphylococcus aureus. The experiment in a line: Antimicrobial activity against methicillin-resistant Staphylococcus aureus isolates by tube dilution method. In outline: as §1
In test [3] the test system is Staphylococcus aureus. The experiment in a line: Antimicrobial activity against Staphylococcus aureus ATCC 25923 by tube dilution method. In outline: as §1
Test [4] concerns Bacillus subtilis. As to the kind of experiment: Antimicrobial activity against Bacillus subtilis ATCC 6633 by tube dilution method. The method, boiled down: (§2)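 Tube dilution MIC determination. Test agents and reference drugs are dissolved as a stock in 50% DMSO–water, then diluted 4-fold with culture medium plus inoculum. The first dilution (12.5% DMSO) is excluded from scoring. The read-out is the minimum inhibitory concentration.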

In test [5] the test system is Candida albicans. As to the kind of experiment: Antimicrobial activity against Candida albicans ATCC 10145 by tube dilution method. In outline:
as §2

The subject of test [6] is Escherichia coli. The experiment in a line: Antimicrobial activity against Escherichia coli ATCC 25922 by tube dilution method. In outline:
as §2

Each structure is given as a SMILES string. Converted amounts (≈) assume the structure as drawn.

On to `Clc1ccc(-c2nc3cc(Cl)c(Cl)cc3[nH]2)cc1`, for which the MIC in test [1] came out at 3.12 mg/L (≈ 10.5 µM); in test [2], 3.12 mg/L (≈ 10.5 µM); in test [3] it was 3.12 mg/L (≈ 10.5 µM); in test [4], 50 mg/L (≈ 168 µM); in test [5], 12.5 mg/L (≈ 42 µM); in test [6], 50 mg/L (≈ 168 µM).

For `CC(C)(C)c1ccc(-c2nc3cc(Cl)c(Cl)cc3[nH]2)cc1`, the MIC in test [1] is 3.12 mg/L (≈ 9.77 µM); in test [2], 3.12 mg/L (≈ 9.77 µM); in test [3] it was 3.12 mg/L (≈ 9.77 µM); in test [4] it was 6.25 mg/L (≈ 19.6 µM); in test [5], 12.5 mg/L (≈ 39.2 µM); in test [6], 50 mg/L (≈ 157 µM).

On to `Clc1cc2nc(-c3ccc4ccccc4c3)[nH]c2cc1Cl`, for which the MIC in test [1] worked out at 50 mg/L (≈ 160 µM); in test [2] it was 50 mg/L (≈ 160 µM); in test [3], 50 mg/L (≈ 160 µM); in test [4], 25 mg/L (≈ 79.8 µM); in test [5], 25 mg/L (≈ 79.8 µM); in test [6], 50 mg/L (≈ 160 µM).

Turning to `O=[N+]([O-])c1cccc(-c2nc3cc(Cl)ccc3n2C2CCCC2)c1`, the MIC in test [1] amounted to 50 mg/L (≈ 146 µM); in test [2] it was 50 mg/L (≈ 146 µM); in test [3] it was 50 mg/L (≈ 146 µM); in test [4], 25 mg/L (≈ 73.1 µM); in test [5], 12.5 mg/L (≈ 36.6 µM); in test [6], 50 mg/L (≈ 146 µM).

As to `CC(C)(C)c1ccc(-c2nc3cc(Cl)c(Cl)cc3n2C2CCCC2)cc1`, the MIC came to 25 mg/L (≈ 64.5 µM) in test [1]; 25 mg/L (≈ 64.5 µM) in test [2]; 6.25 mg/L (≈ 16.1 µM) in test [3]; 25 mg/L (≈ 64.5 µM) in test [4]; 25 mg/L (≈ 64.5 µM) in test [5]; 50 mg/L (≈ 129 µM) in test [6].

In the case of `Clc1cc2nc(-c3ccc4ccccc4c3)n(C3CCCC3)c2cc1Cl`, the MIC in test [1] was found to be 25 mg/L (≈ 65.6 µM); in test [2], 25 mg/L (≈ 65.6 µM); in test [3], 50 mg/L (≈ 131 µM); in test [4], 12.5 mg/L (≈ 32.8 µM); in test [5], 12.5 mg/L (≈ 32.8 µM); in test [6], 50 mg/L (≈ 131 µM).

Regarding `Clc1ccc2c(c1)nc(-c1ccc3ccccc3c1)n2C1CCCC1`, the MIC in test [1] came to 25 mg/L (≈ 72.1 µM); in test [2], 25 mg/L (≈ 72.1 µM); in test [3], 25 mg/L (≈ 72.1 µM); in test [4] it was 25 mg/L (≈ 72.1 µM); in test [5] it was 6.25 mg/L (≈ 18 µM); in test [6] it was 50 mg/L (≈ 144 µM).

`CCOc1cc2c(cc1Cl)nc(-c1ccc(F)cc1)n2C1CCCC1`: the MIC in test [1] came out at 6.25 mg/L (≈ 17.4 µM); in test [2], 6.25 mg/L (≈ 17.4 µM); in test [3], 6.25 mg/L (≈ 17.4 µM); in test [4], 25 mg/L (≈ 69.7 µM); in test [5], 50 mg/L (≈ 139 µM); in test [6], 50 mg/L (≈ 139 µM).

As for `Nc1nc2cc(Cl)ccc2n1C1CCCC1`, the MIC in test [1] stood at 50 mg/L (≈ 212 µM); in test [2], 50 mg/L (≈ 212 µM); in test [3], 25 mg/L (≈ 106 µM); in test [4] it was 25 mg/L (≈ 106 µM); in test [5], 25 mg/L (≈ 106 µM); in test [6] it was 50 mg/L (≈ 212 µM).

Consider `Clc1ccc2c(c1)ncn2C1CCCC1`, for which the MIC is 50 mg/L (≈ 227 µM) in test [1]; 50 mg/L (≈ 227 µM) in test [2]; 50 mg/L (≈ 227 µM) in test [3]; 50 mg/L (≈ 227 µM) in test [4]; 50 mg/L (≈ 227 µM) in test [5]; not below 50 mg/L in test [6].

Turning to `Clc1cc2nc(Br)n(C3CCCC3)c2cc1Cl`, the MIC turned out to be 6.25 mg/L (≈ 18.7 µM) in test [1]; 6.25 mg/L (≈ 18.7 µM) in test [2]; 3.12 mg/L (≈ 9.34 µM) in test [3]; 25 mg/L (≈ 74.8 µM) in test [4]; 25 mg/L (≈ 74.8 µM) in test [5]; 50 mg/L (≈ 150 µM) in test [6].

For `CC(=O)Oc1ccc(-c2nc3cc(Cl)ccc3n2C2CCCC2)cc1`, the MIC in test [1], in test [2], in test [3], in test [4], in test [5] and in test [6] was 50 mg/L (≈ 141 µM) throughout.

Turning to `Clc1ccc(-c2nc3cc(Cl)c(Cl)cc3n2C2CCCC2)cc1`, the MIC was 50 mg/L (≈ 137 µM) in test [1]; 50 mg/L (≈ 137 µM) in test [2]; 50 mg/L (≈ 137 µM) in test [3]; 25 mg/L (≈ 68.4 µM) in test [4]; 12.5 mg/L (≈ 34.2 µM) in test [5]; 50 mg/L (≈ 137 µM) in test [6].

On to `CN(C)c1ccc(-c2nc3cc(Cl)ccc3n2C2CCCC2)cc1`, for which the MIC was determined as 25 mg/L (≈ 73.6 µM) in test [1]; 25 mg/L (≈ 73.6 µM) in test [2]; 12.5 mg/L (≈ 36.8 µM) in test [3]; 25 mg/L (≈ 73.6 µM) in test [4]; 12.5 mg/L (≈ 36.8 µM) in test [5]; 50 mg/L (≈ 147 µM) in test [6].

`CC1(C)S[C@@H]2[C@H](NC(=O)[C@H](N)c3ccccc3)C(=O)N2[C@H]1C(=O)O` [AMPICILLIN]: the MIC in test [1] worked out at 50 mg/L (≈ 143 µM); in test [2], 50 mg/L (≈ 143 µM); in test [3], 0.78 mg/L (≈ 2.23 µM).

For `O=C(O)c1cn(C2CC2)c2cc(N3CCNCC3)c(F)cc2c1=O` [CIPROFLOXACIN], the MIC is 12.5 mg/L (≈ 37.7 µM) in test [2], 0.78 mg/L (≈ 2.35 µM) in test [3] and 0.09 mg/L (≈ 0.272 µM) in test [4].

Turning to `OC(Cn1cncn1)(Cn1cncn1)c1ccc(F)cc1F` [FLUCONAZOLE], the MIC in test [5] is 1.56 mg/L (≈ 5.09 µM).

With `CC1(C)S[C@@H]2[C@H](NC(=O)[C@H](N)c3ccccc3)C(=O)N2[C@H]1C(=O)OCOC(=O)[C@@H]1N2C(=O)C[C@H]2S(=O)(=O)C1(C)C` [SULTAMICILLIN], the MIC in test [1] is 25 mg/L (≈ 42 µM); in test [2], 25 mg/L (≈ 42 µM); in test [3], 0.39 mg/L (≈ 0.656 µM); in test [4], 0.78 mg/L (≈ 1.31 µM).
